Results from different studies.
Lines come from different studies, so protocols differ.
Observed: metabolic stability
Host: rat

SMILES | matrix | concentration | pH | half-life [min]
Cc1ncc2n1-c1ccc(Cl)cc1C(c1ccccc1F)=NC2 | hepatocytes |  |  | 20.4
CC(=O)c1c(C)c2cnc(Nc3ccc(C4CCN(CCS(C)(=O)=O)CC4)cn3)nc2n(C2CCCC2)c1=O | liver microsomes |  |  | 65.4
C[C@]12CC[C@H]3[C@@H](CCC4=CC(=O)CC[C@@]43C)[C@@H]1CC[C@@H]2O | liver microsomes | 1 µM | pH 7.4 | 5.45
Cc1[nH]c(C)c(S(=O)(=O)Nc2ccc(S(=O)(=O)F)c(Cl)c2)c1C(=O)N1CCC(F)(F)C1 | liver microsomes |  |  | 11
C[C@]12CC[C@H]3[C@@H](CCC4=CC(=O)CC[C@@]43C)[C@@H]1CC[C@@H]2O | liver microsomes |  |  | 1.55
O=c1[nH]c2ccccc2n1C1CCN(CCCC(c2ccc(F)cc2)c2ccc(F)cc2)CC1 | liver microsomes | 100 ng/mL |  | 80
Cc1[nH]c(C)c(S(=O)(=O)Nc2ccc(S(F)(F)(F)(F)F)c(Cl)c2)c1C(=O)N1CCC(F)(F)C1 | liver microsomes |  |  | 34
CC(C)CC(=O)OC[C@H]1O[C@@](C#N)(c2ccc3c(N)ncnn23)[C@H](O)[C@@H]1O | plasma | 5 µM |  | 0.422
